This passage reports Activity results from ChEMBL document CHEMBL3244103, “Modifications of primiaquine as antimalarials. 2. 5-Phenylthio and 5-anilino derivatives of primaquine” (J Med Chem, 1978).

Calls of active or inactive are those of the source. The calls are words filed in the database; no cut-off is given here.

Data set [1] relates to Plasmodium cynomolgi. In words: Antimalarial activity against Plasmodium cynomolgi infected in rhesus monkey at 10 mg/kg. The data set is classed as functional, organism-based. More on the design: dose 10 mg/kg. The method, boiled down:
(§1)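 Radical curative test in rhesus monkeys infected with P. cynomolgi, with compounds given at 0.5, 1 or 10 mg/kg. The read-out is either cures per number of animals treated or the day of relapse for animals not cured.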

For data set [2], the system named is Plasmodium cynomolgi. In words: Antimalarial activity against Plasmodium cynomolgi infected in rhesus monkey at 0.5 mg/kg. Format: functional, organism-based. More on the design: dose 0.5 mg/kg. The method, boiled down: as §1
Data set [3] relates to Plasmodium cynomolgi. In words: Antimalarial activity against Plasmodium cynomolgi infected in rhesus monkey at 1 mg/kg. Details: dose 1 mg/kg. The data set is classed as functional, organism-based. In short, it runs like this: as §1
The next data set is filed under the species Mus musculus. In words: Toxicity in mouse. Particulars: in vivo.
In the next data set the test system is Plasmodium berghei. The experiment in a line: Antimalarial activity against Plasmodium berghei infected in mouse at 320 to 640 mg/kg.
A further data set concerns Rhesus monkey. In words: Toxicity in rhesus monkey at 160 mg/kg. The settings on record: in vivo. The data set is classed as organism-based, Macaca mulatta. More on the design: dose 160 mg/kg.

`COc1cc(NC(C)CCCN)c2ncccc2c1Sc1ccc(Cl)cc1` (stereo unspecified): the result in the data set with Plasmodium cynomolgi [1] was Active. Besides, in the data set with Plasmodium cynomolgi [2], the outcome was inactive.

With `COc1cc(NC(C)CCCN)c2ncccc2c1Sc1cccc(C(F)(F)F)c1` (stereo unspecified), the outcome in the data set on Plasmodium cynomolgi [3] was Active.

As to `COc1cc(NC(C)CCCN)c2ncccc2c1Sc1ccc(Cl)c(Cl)c1` (stereo unspecified), the result in the data set on Plasmodium cynomolgi [1] was Active.

With `COc1cc(NC(C)CCCN)c2ncccc2c1Sc1cccc(Cl)c1` (stereo unspecified), in the data set with Plasmodium cynomolgi [1], the result was Active.

Regarding `COc1ccc(Sc2c(OC)cc(NC(C)CCCN)c3ncccc23)cc1.O=C(O)CC(O)(CC(=O)O)C(=O)O` (stereo unspecified), the Activity result in the data set filed under Mus musculus was “Non-toxic”. The result in the data set with Plasmodium berghei was Active.

Take `COc1cc(NC(C)CCCN)c2ncccc2c1Sc1cc(Cl)ccc1Cl` (stereo unspecified): the outcome in the data set with Plasmodium cynomolgi [1] was Active.

Take `COc1cc(NC(C)CCCN)c2ncccc2c1Sc1ccc2ccccc2c1` (stereo unspecified): in the data set with Plasmodium cynomolgi [1], the outcome was Active.

As to `COc1cc(NC(C)CCCN)c2ncccc2c1.O=P(O)(O)O.O=P(O)(O)O` (stereo unspecified) [PRIMAQUINE PHOSPHATE], the Activity result in the data set on Rhesus monkey is reported as “Toxic”.

In the case of `COc1cc(NC(C)CCCN)c2ncccc2c1Sc1ccccc1Cl` (stereo unspecified), the outcome in the data set on Plasmodium cynomolgi [1] was Active.
